Most compounds without a hit are left out; they make up all but 1.9% or so of the library.
TDP2 absorb = blocks human TDP2 phosphodiesterase activity; O95551; recombinant TDP2, T5PNP hydrolysis, p-nitrophenol absorbance 415 nm; inhibition, % at 12.8 µM; 0.34% of 370,000 active; AID 720702;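 active means inhibition above the mean of all tested compounds plus 3 SD, set per campaign, cut at about 25% in these data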;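 further: 0% = DMSO with enzyme and 100% = buffer with substrate but no TDP2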
Target sequence (O95551 whole entry, looked up): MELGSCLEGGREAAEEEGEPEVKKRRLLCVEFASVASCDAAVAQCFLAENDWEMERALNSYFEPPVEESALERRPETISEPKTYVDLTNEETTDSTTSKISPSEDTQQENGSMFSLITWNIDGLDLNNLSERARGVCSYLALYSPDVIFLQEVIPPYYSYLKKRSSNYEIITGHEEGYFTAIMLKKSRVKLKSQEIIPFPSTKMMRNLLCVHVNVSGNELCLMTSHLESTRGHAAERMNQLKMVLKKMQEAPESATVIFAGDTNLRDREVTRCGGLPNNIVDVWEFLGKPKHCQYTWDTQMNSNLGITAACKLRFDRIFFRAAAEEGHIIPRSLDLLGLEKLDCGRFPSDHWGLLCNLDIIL
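Evaluation: % inhibition relative to enzyme-containing and enzyme-free wells. Material: recombinant human TDP2. Benchmarks: enzyme-free and DMSO wells. Timing: enzyme reaction with compound for 2 h at 37 °C. Compound dosing: 12.8 µM only. Measured by: p-Nitrophenol epi absorbance. Reagent: T5PNP substrate at 5 mM, a TopII-DNA adduct mimic. Replication: single well per compound.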
LEDGF integ inh = blocks HIV-1 LEDGF/p75-dependent DNA integration; 0.64% of 370,000 active; AID 743269; TR-FRET IN-LEDGF/p75 DNA integration, Eu/Cy5; inhibition, % at 3.7 µM;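 active means inhibition above the screen-wide mean plus 3 SD, cut at about 13% in these data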;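 further: signal is the Cy5 over europium emission ratio at 671 and 618 nm; 0% = plate median of compound wells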
Rin1-Abl PPI inh = inhibitors of human Rin1-Abl protein interaction; P00519+Q13671; 0.4% of 360,000 active; TR-FRET Rin1/Abl binding, biochemical; inhibition, % at 7.35 µM; in the data active means inhibition above about 5%, passing the limit was not always enough
MBD2 DNA inh = blocks human MBD2 binding to methylated DNA; AID 686964; inhibition, % at 4.4 µM; Q9UBB5; TR-FRET, MBD2 binding to methylated oligonucleotide; 0.31% of 370,000 active; in the data active means inhibition above about 13%
UHRF1 binding = blocks human UHRF1 binding to methylated DNA; AID 687016; inhibition, % at 4.4 µM; UHRF1 binding to methylated oligo, TR-FRET; 0.75% of 370,000 active; Q96T88;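 further: UHRF1 SRA domain binding a hemimethylated CpG hairpin DNA probe; 0% = median of test compound wells and 100% = reference inhibitor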
UHRF1 ctr MBD2 = inhibits human UHRF1 binding to methylated oligonucleotide, MBD2 counter-screen; shares compounds with MBD2 DNA inh; TR-FRET; inhibition, % at 4.4 µM; 25% of 1,000 active;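 further: UHRF1 SRA domain binding a labeled hemimethylated CpG hairpin DNA; 0% = vehicle only and 100% = reference inhibitor with vehicle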
MBD2 DBD conf = MBD2-DBD methyl-DNA binding inhibition, TR-FRET confirmation; 26% of 1,000 active; shares compounds with MBD2 DNA inh; inhibition, % at 4.4 µM; TR-FRET MBD2-DBD binding to methylated oligonucleotide; AID 720531; in the data active means inhibition above about 14%
Starred values were filed as active, the others as inactive; nt = not tested or not shown. Unless noted, no stated cut-off is given here; in the data, active means inhibition above about 21%; inactive means the rest.

SMILES	TDP2 absorb	LEDGF integ inh	Rin1-Abl PPI inh	MBD2 DNA inh	UHRF1 binding	UHRF1 ctr MBD2	MBD2 DBD conf
O=C(NCCc1c[nH]c2ccccc12)c1ccc(Br)o1	5	1	0	16*	21*	8	5
C[C@@H](/C=C/C(=O)OC(C)(C)C)Sc1ccc(C(C)(C)C)cc1	-2	3	nt	18*	-3	8	2
O=C(COC(=O)C1CCC1)NC(=O)c1ccccc1	10	-2	-2	4	0	nt	nt
Cc1c(CC(=O)O)c(=O)oc2c(C)c3occ(-c4ccc(Br)cc4)c3cc12	15	3	4	30*	1	0	3
O=C(Cn1nnc(-c2ccncc2)n1)Nc1ccc(Oc2ccccc2)cc1	3	0	nt	4	1	nt	nt
O=C1NC2c3c(Cl)sc(Cl)c3C(=O)C2O1 (configuration not stated)	1	11	0	14*	35*	32*	16*
COc1ccc(C2C(C(C)=O)=C(C)N=c3s/c(=C\c4cc(C)n(C)c4C)c(=O)n32)c(OC)c1 (configuration not stated)	0	2	-1	-6	-14	nt	nt
CCn1c(COc2ccc(C)cc2)nnc1SCC(=O)Nc1ccccc1-c1ccccc1	-6	-2	nt	0	0	nt	nt
Cc1cc(C(=O)N2CCOCC2)c(C)o1	-16	2	2	15*	22*	8	3
C#CCOCCOCCOCCNc1nc(N2CCN(C(=O)[C@H](CO)n3cc([C@@H](N)C(C)C)nn3)CC2)nc(N2CCN(C(=O)[C@H](CO)n3cc([C@@H](N)C(C)C)nn3)CC2)n1	15	5	0	15*	22*	11	6
FC(F)(F)c1ccccc1/C=N/Nc1ccccn1	1	0	-1	3	-2	nt	nt
COC(=O)c1ccc(CSc2nc3c(c(=O)[nH]2)CCC3)cc1	-1	-2	-2	15*	0	3	3
C#CCN(Cc1ccco1)C(=O)c1nnc2c3cc(OC)ccc3n(S(=O)(=O)c3ccc(OC)cc3)c2n1	1	-3	nt	26*	1	6	20*
CCc1ccc(CN(C(=O)c2ccco2)C2CCS(=O)(=O)C2)cc1 (configuration not stated)	-1	-2	0	-6	2	nt	nt
CC(=O)N1CCc2cc(S(=O)(=O)NC3CCN(C(=O)C(C)(C)C)CC3)ccc21	9	-3	nt	1	-2	nt	nt
CCOC(=O)[C@]12CCC=C1N(Cc1ccccc1)C(=O)[C@H](CC(=O)NCc1cccc(C(F)(F)F)c1)C2	-2	1	nt	2	-3	nt	nt
CN1CCN(CCc2nc3cc(NC(=O)COc4ccccc4)ccc3n2C)CC1	-4	0	4	4	0	nt	nt
CC(C)(C)OC(=O)N1CCC(N[C@@H](Cc2c[nH]c3ccccc23)C(=O)NCC(c2ccccc2)c2ccccc2)(C(=O)NC2CCCCC2)CC1	2	2	nt	5	3	nt	nt
Cc1nn(CCc2n[nH]c(=S)n2-c2ccc(F)cc2)c(C)c1[N+](=O)[O-]	3	-2	1	73*	0	8	2
CCN1CCN(CC(=O)Nc2nc3ccccc3s2)CC1	18	4	2	3	1	nt	nt
CN1CCn2cnc(C(=O)Nc3ccc(CNC(=O)OC(C)(C)C)cc3)c2C1=O	-11	1	-1	15*	25*	6	3
CCN(Cc1ccccc1)S(=O)(=O)c1c(C)[nH]c(C)c1C(=O)N1CCCCC1	6	-1	1	14*	0	2	5
Oc1ccc(C=NNC(=S)Nc2cccnc2)nc1	6	-2	-2	-8	-8	nt	nt
CCN(CC)S(=O)(=O)c1ccc(C(=O)NCc2nnc(SCC(=O)OC)n2C)cc1	9	-1	0	21*	0	3	4
COc1cc(C(=O)OC2CCOC2=O)cc(Cl)c1OC (configuration not stated)	-4	-3	0	1	-1	nt	nt
